According to ChEMBL document CHEMBL5252671, “Design, synthesis and evaluation of the anti-breast cancer activity of 1,3-oxazolo[4,5-d]pyrimidine and 1,3-oxazolo[5,4-d]pyrimidine derivatives” (2023):
The source made the active and inactive calls. The calls are words filed in the database; no cut-off is given here.

How the values were obtained:
Type in all cases: functional
MDA-MB-231 [1] = assay: Antiproliferative activity against human wild type MDA-MB-231 cells assessed as inhibition of cell growth at 3 uM measured at 48 hrs by trypan blue staining based MTT assay
In short: (§1)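 MDA cell lines were treated with 5-iodotubercidin (1 μM or 3 μM) or with test compound (10 μM or 30 μM). Drugs were dissolved in 0.225% DMSO, which also served as vehicle control. Proliferation was measured by Trypan Blue cell counting every 24 h for several consecutive days after seeding. MTT viability compared wild-type and mutant cells.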

MDA-MB-231 [2] = assay: Antiproliferative activity against human ADK-L knockdown MDA-MB-231 cells assessed as inhibition of cell growth at 1 to 3 uM measured at 24 hrs by trypan blue staining based MTT assay; conditions: dose 1-3 µM; in short: as §1
MDA-MB-231 [3] = assay: Antiproliferative activity against human wild type MDA-MB-231 cells assessed as inhibition of cell growth at 3 uM measured at 24 hrs by trypan blue staining based MTT assay; in short: as §1
MDA-MB-468 [4] = assay: Anticancer activity against human MDA-MB-468 cells measured at 48 hrs
In short: (§2)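 NCI DTP five-dose screen on the breast subpanel: compound at 0.01, 0.1, 1, 10 and 100 μM for 48 h. Cell density read by sulforhodamine B (protein content). GI50, TGI and LC50 were derived from the T, T0 and C optical densities using the NCI formulas.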

MDA-MB-231 [5] = assay: Antiproliferative activity against human MDA-MB-231 cells assessed as inhibition of cell growth at 1 X 10^-5 M measured for 48 hrs by sulforhodamine B assay relative to control; conditions: MDA-MB-231, 48 h, dose 1 10^-5M
In short: (§3)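 NCI one-dose screen. Cells were seeded at 5000-40000/well in RPMI 1640 with 5% FBS and 2 mM L-glutamine and preincubated 24 h at 37 °C in 5% CO2. Compound was added at 10⁻⁵ M for 48 h. Cells were then fixed with 10% TCA, stained with sulforhodamine B, washed with 1% acetic acid, solubilized in 10 mM Tris and read as OD at 510 nm.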

MDA-MB-231 [6] = assay: Antiproliferative activity against human wild type MDA-MB-231 cells assessed as inhibition of cell growth at 10 uM measured at 24 to 96 hrs by trypan blue staining based MTT assay; conditions: time 24-96 hrs; in short: as §1
T47D [7] = assay: Anticancer activity against human T47D cells measured at 48 hrs; conditions: for CC50: read-out: LC50 (the source's name); in short: as §2
Hs-578T [8] = assay: Antiproliferative activity against human Hs-578T cells assessed as inhibition of cell growth at 1 X 10^-5 M measured for 48 hrs by sulforhodamine B assay relative to control; conditions: dose 1 10^-5M; in short: as §3
MDA-MB-231 [9] = assay: Antiproliferative activity against human wild type MDA-MB-231 cells assessed as inhibition of cell growth at 10 to 30 uM measured for 24 hrs by trypan blue staining based MTT assay; conditions: dose 10-30 µM; in short: as §1
MDA-MB-231 [10] = assay: Antiproliferative activity against human ADK-L knockdown MDA-MB-231 cells assessed as inhibition of cell growth at 1 to 3 uM measured at 24 hrs in presence of 5-iodotubercidin by trypan blue staining based MTT assay; conditions: dose 1-3 µM; in short: as §1
BT-549 [11] = assay: Anticancer activity against human BT-549 cells measured at 48 hrs; in short: as §2
MDA-MB-231 [12] = assay: Anticancer activity against human MDA-MB-231 cells measured at 48 hrs; in short: as §2
MDA-MB-468 [13] = assay: Antiproliferative activity against human MDA-MB-468 cells assessed as inhibition of cell growth at 1 X 10^-5 M measured for 48 hrs by sulforhodamine B assay relative to control; conditions: MDA-MB-468, 48 h, dose 1 10^-5M; in short: as §3
MCF7 [14] = assay: Antiproliferative activity against human MCF7 cells assessed as inhibition of cell growth at 1 X 10^-5 M measured for 48 hrs by sulforhodamine B assay relative to control; conditions: MCF7, 48 h, dose 1 10^-5M; in short: as §3
MDA-MB-231 [15] = assay: Antiproliferative activity against human wild type MDA-MB-231 cells assessed as inhibition of cell growth at 3 uM measured at 24 hrs in presence of 5-Iodotubercidin by trypan blue staining based MTT assay; in short: as §1
MDA-MB-231 [16] = assay: Antiproliferative activity against human wild type MDA-MB-231 cells assessed as inhibition of cell growth at 10 to 30 uM measured for 24 hrs in presence of 5-Iodotubercidin by trypan blue staining based MTT assay; conditions: dose 10-30 µM; in short: as §1
T47D [17] = assay: Antiproliferative activity against human T47D cells assessed as inhibition of cell growth at 1 X 10^-5 M measured for 48 hrs by sulforhodamine B assay relative to control; conditions: dose 1 10^-5M; in short: as §3
MCF7 [18] = assay: Anticancer activity against human MCF7 cells measured at 48 hrs; in short: as §2
MDA-MB-231 [19] = assay: Antiproliferative activity against human wild type MDA-MB-231 cells assessed as inhibition of cell growth at 3 uM measured at 96 hrs by trypan blue staining based MTT assay; in short: as §1
BT-549 [20] = assay: Antiproliferative activity against human BT-549 cells assessed as inhibition of cell growth at 1 X 10^-5 M measured for 48 hrs by sulforhodamine B assay relative to control; conditions: BT-549, 48 h, dose 1 10^-5M; in short: as §3
Hs-578T [21] = assay: Anticancer activity against human Hs-578T cells measured at 48 hrs; in short: as §2

Compound	GI50 (MDA-MB-468 [4])	TGI (MDA-MB-468 [4])	inhibition at 10 µM (MDA-MB-231 [5])	GI50 (T47D [7])	TGI (T47D [7])	inhibition at 10 µM (Hs-578T [8])	GI50 (BT-549 [11])	TGI (BT-549 [11])	GI50 (MDA-MB-231 [12])	LC50 (concentration killing 50% of starting cells) (MDA-MB-231 [12])	TGI (MDA-MB-231 [12])	inhibition at 10 µM (MDA-MB-468 [13])	inhibition at 10 µM (MCF7 [14])	inhibition at 10 µM (T47D [17])	GI50 (MCF7 [18])	LC50 (concentration giving 50% net cell kill) (MCF7 [18])	TGI (MCF7 [18])	inhibition at 10 µM (BT-549 [20])	GI50 (Hs-578T [21])	LC50 (50% lethal concentration) (Hs-578T [21])	other results
Nc1ncnc2c1c(I)cn2[C@@H]1O[C@H](CO)[C@@H](O)[C@H]1O																					Activity (MDA-MB-231 [1]): Active; Activity (MDA-MB-231 [2]): Active
c1ccc(-c2nc(N3CCNCC3)c3oc(-c4ccccc4)nc3n2)cc1	1.73 µM	3.42 µM	187%	2.1 µM	4.95 µM	161%	1.77 µM	3.41 µM	1.76 µM	6.1 µM	3.28 µM	174%	162%	142%	1.48 µM	7.4 µM	3.31 µM	106%	1.88 µM	8.8 µM	Activity (MDA-MB-231 [3]): Active; Activity (MDA-MB-231 [6]): Active; CC50 (T47D [7]): > 100 µM; Activity (MDA-MB-231 [9]): Active; Activity (MDA-MB-231 [10]): Active; Activity (MDA-MB-231 [15]): Active; Activity (MDA-MB-231 [16]): Active; Activity (MDA-MB-231 [19]): inactive; TGI (Hs-578T [21]): 4.07 µM
c1ccc(-c2nc(N3CCNCC3)c3nc(-c4ccccc4)oc3n2)cc1	1.93 µM	3.66 µM	181%	1.94 µM	4.19 µM	11%	1.67 µM	3.24 µM	1.67 µM	6.13 µM	3.2 µM	137%	169%	157%	1.7 µM	7.54 µM	3.58 µM	3%	1.87 µM	9.05 µM	LC50 (concentration giving 50% net cell kill) (MDA-MB-468 [4]): 6.94 µM; LC50 (concentration giving 50% net cell kill) (BT-549 [11]): 6.27 µM; TGI (Hs-578T [21]): 4.11 µM
Cc1ccc(-c2nc(N3CCNCC3)c3oc(-c4ccc(C)cc4)nc3n2)cc1	2.13 µM	4.77 µM	172%	11.4 µM	37.4 µM	1%	1.71 µM	3.32 µM	1.74 µM	6.81 µM	3.44 µM	133%	173%	63%	1.72 µM	7.86 µM	3.68 µM	17%	2.27 µM	> 100 µM	LC50 (concentration giving 50% net cell kill) (MDA-MB-468 [4]): 13.5 µM; CC50 (T47D [7]): > 100 µM; LC50 (concentration giving 50% net cell kill) (BT-549 [11]): 6.48 µM; TGI (Hs-578T [21]): 5.83 µM
c1ccc(-c2nc(N3CCCNCC3)c3nc(-c4ccccc4)oc3n2)cc1	1.72 µM	3.37 µM	103%	1.78 µM	3.64 µM	16%	1.78 µM	3.29 µM	1.72 µM	5.99 µM	3.21 µM	153%	167%	53%	1.67 µM	6.67 µM	3.34 µM	5%	1.86 µM	8.34 µM	LC50 (concentration giving 50% net cell kill) (MDA-MB-468 [4]): 6.57 µM; CC50 (T47D [7]): 7.42 µM; TGI (Hs-578T [21]): 3.94 µM
Cc1ccc(-c2nc(N3CCCNCC3)c3oc(-c4ccc(C)cc4)nc3n2)cc1	1.96 µM	4.39 µM	179%	1.94 µM	4.17 µM	0%	16.3 µM	35 µM	1.69 µM	5.73 µM	3.11 µM	95%	165%	146%	1.85 µM	8.14 µM	3.88 µM	10%	12.6 µM	80.9 µM	CC50 (T47D [7]): 8.96 µM; LC50 (concentration giving 50% net cell kill) (BT-549 [11]): 75.2 µM; TGI (Hs-578T [21]): 31.9 µM
Cc1ccc(-c2nc(N3CCNCC3)c3oc(-c4ccccc4)nc3n2)cc1	1.81 µM	3.8 µM	179%	1.81 µM	3.83 µM	72%	13.8 µM	31.6 µM	1.62 µM	5.77 µM	3.06 µM	131%	175%	158%	1.85 µM	7.6 µM	3.75 µM	15%	2.53 µM	> 100 µM	LC50 (concentration giving 50% net cell kill) (MDA-MB-468 [4]): 7.98 µM; CC50 (T47D [7]): 8.07 µM; LC50 (concentration giving 50% net cell kill) (BT-549 [11]): 72.7 µM; TGI (Hs-578T [21]): 7.69 µM
